The values that follow come from ChEMBL document CHEMBL3091445, “The 3,7-diazabicyclo[3.3.1]nonane scaffold for subtype selective nicotinic acetylcholine receptor ligands. Part 2: carboxamide derivatives with different spacer motifs” (Bioorg Med Chem, 2013).

Experiment [1] addresses T1, Nicotinic acetylcholine receptor alpha1/beta1/epsilon/delta (Mus musculus) (UniProt P04756+P09690+P02716+P20782). The experiment is described as follows: Agonist activity at mouse muscle alpha1beta1epsilondelta nAChR expressed in Xenopus oocytes at 10 uM incubated for 8 secs followed by compound washout measured after 241 secs by two-electrode voltage clamp technique. In kind it is cell-based. Background: In two-electrode clamp one electrode senses voltage and the other passes current.

The target in experiment [2] is Neuronal acetylcholine receptor subunit alpha-7 (Homo sapiens) (UniProt P36544). Kind of experiment: Agonist activity at human alpha7 nAChR expressed in Xenopus oocytes at 10 uM incubated for 12 secs followed by compound washout measured after 181 secs by two-electrode voltage clamp technique. In kind it is cell-based.
Chain of Neuronal acetylcholine receptor subunit alpha-7 (Homo sapiens) (P36544 whole entry): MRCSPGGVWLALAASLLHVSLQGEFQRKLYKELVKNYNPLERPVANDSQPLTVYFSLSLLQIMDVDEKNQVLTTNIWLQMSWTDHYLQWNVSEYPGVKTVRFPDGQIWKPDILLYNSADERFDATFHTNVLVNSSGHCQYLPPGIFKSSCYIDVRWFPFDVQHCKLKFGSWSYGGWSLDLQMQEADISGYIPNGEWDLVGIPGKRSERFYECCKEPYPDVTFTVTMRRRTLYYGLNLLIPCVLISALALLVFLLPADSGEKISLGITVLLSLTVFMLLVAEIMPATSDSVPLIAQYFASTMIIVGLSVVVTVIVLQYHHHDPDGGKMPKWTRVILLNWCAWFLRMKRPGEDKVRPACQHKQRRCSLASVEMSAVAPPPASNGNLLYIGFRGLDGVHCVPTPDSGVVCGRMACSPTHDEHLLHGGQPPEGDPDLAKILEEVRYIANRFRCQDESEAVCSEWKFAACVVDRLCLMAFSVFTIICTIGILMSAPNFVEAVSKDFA
The target is the same in experiment [3]. The experiment is described as follows: Antagonist activity at human alpha7 nAChR expressed in Xenopus oocytes assessed as inhibition of acetylcholine-induced effect at 1 uM incubated for 12 secs followed by compound washout measured after 181 secs by two-electrode voltage clamp technique. Type of experiment: cell-based.
The target in experiment [4] is T1, Nicotinic acetylcholine receptor alpha1/beta1/epsilon/delta (Mus musculus). The experiment is described as follows: Antagonist activity at mouse muscle alpha1beta1epsilondelta nAChR expressed in Xenopus oocytes assessed as inhibition of acetylcholine-induced effect at 1 uM incubated for 8 secs followed by compound washout measured after 241 secs by two-electrode voltage clamp technique. In kind it is cell-based.

Experiment [5] deals with Neuronal acetylcholine receptor; alpha3/beta4 (Homo sapiens) (UniProt P30926+P32297). Kind of experiment: Agonist activity at human alpha3beta4 nAChR expressed in Xenopus oocytes at 10 uM incubated for 8 secs followed by compound washout measured after 241 secs by two-electrode voltage clamp technique. In kind it is cell-based.
The target of experiment [6] is Neuronal acetylcholine receptor; alpha4/beta2 (Homo sapiens) (UniProt P17787+P43681). The experiment is described as follows: Antagonist activity at human alpha4beta2 nAChR expressed in Xenopus oocytes assessed as inhibition of acetylcholine-induced effect at 1 uM incubated for 8 secs followed by compound washout measured after 241 secs by two-electrode voltage clamp technique. In kind it is cell-based.

Experiment [7] concerns the target Neuronal acetylcholine receptor subunit alpha-7 (Rattus norvegicus, UniProt Q05941). Kind of experiment: Displacement of [3H]methyllycaconitine from Sprague-Dawley rat brain alpha7 nAChR after 120 mins by liquid scintillation counting analysis. Type of experiment: tissue-based. An outline of the steps: (§1)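 Radioligand competition binding gave Ki values, reported as mean ± SEM from 2–10 independent experiments.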
For orientation: Displacement assays read how much labelled ligand stays bound in the presence of the test substance.

For experiment [8], the target named is Neuronal acetylcholine receptor; alpha4/beta2 (Rattus norvegicus, UniProt P09483+P12390). Kind of experiment: Displacement of [3H]epibatidine from Sprague-Dawley rat brain alpha4beta2 nAChR after 90 mins by liquid scintillation counting analysis. The procedure, abridged: as §1
Chain of Neuronal acetylcholine receptor; alpha4/beta2 (P09483 whole entry): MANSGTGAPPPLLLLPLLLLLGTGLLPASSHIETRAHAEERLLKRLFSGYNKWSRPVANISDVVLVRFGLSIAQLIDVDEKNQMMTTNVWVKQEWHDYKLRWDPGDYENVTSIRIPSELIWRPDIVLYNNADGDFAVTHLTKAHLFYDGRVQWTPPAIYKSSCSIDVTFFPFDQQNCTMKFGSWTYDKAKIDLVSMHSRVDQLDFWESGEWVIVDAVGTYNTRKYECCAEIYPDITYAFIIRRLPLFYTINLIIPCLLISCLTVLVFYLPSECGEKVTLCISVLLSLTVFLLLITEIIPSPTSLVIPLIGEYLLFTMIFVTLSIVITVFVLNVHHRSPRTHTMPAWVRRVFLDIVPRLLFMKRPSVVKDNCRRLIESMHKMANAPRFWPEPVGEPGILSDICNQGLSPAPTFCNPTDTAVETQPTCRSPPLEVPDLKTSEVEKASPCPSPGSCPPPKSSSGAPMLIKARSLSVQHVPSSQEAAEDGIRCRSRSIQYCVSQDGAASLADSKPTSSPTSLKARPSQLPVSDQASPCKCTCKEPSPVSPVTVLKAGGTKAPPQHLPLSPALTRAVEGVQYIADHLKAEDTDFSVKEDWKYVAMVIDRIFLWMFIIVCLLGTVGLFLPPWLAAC
Chain of Neuronal acetylcholine receptor; alpha4/beta2 (P12390 whole entry): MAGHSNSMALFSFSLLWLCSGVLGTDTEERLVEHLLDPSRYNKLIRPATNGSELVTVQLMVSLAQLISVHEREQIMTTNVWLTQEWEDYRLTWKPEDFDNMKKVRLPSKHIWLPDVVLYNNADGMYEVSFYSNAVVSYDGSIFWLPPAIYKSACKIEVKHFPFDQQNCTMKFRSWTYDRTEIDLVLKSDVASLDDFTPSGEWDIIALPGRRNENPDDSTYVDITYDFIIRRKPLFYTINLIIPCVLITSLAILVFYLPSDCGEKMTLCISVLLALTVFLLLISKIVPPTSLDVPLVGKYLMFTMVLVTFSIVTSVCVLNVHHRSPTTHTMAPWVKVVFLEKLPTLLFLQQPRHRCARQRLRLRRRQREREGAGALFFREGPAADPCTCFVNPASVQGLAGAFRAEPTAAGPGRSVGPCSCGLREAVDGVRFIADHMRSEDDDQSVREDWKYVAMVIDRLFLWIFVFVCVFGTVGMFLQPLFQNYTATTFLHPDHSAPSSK

As usually defined, the Ki is a measure of affinity in units of concentration, obtained from inhibition or displacement. A high value points to a looser hold on the target.

Calls of active or inactive are those of the source. The rule behind the calls is not given here.

Chain of Neuronal acetylcholine receptor subunit alpha-7 (Q05941 whole entry): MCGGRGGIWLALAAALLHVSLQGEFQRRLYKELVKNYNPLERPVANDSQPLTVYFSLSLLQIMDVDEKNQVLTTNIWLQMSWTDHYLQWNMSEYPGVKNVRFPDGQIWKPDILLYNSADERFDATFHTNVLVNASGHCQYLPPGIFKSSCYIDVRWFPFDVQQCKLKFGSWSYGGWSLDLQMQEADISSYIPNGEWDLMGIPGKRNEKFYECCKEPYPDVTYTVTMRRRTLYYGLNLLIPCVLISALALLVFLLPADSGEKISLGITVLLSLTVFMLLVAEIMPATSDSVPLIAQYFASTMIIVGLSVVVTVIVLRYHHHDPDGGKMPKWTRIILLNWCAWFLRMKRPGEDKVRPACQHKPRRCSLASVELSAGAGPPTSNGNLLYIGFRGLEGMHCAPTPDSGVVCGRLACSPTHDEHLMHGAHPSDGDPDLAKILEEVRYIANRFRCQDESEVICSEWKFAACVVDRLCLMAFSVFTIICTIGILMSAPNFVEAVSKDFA

With `O=C([C@@H]1C[C@H]1c1ccccc1)N1C[C@@H]2CNC[C@@H](C2)C1`, in experiment [1], the outcome was inactive. Further, the outcome in experiment [2] and in experiment [5] was Active. In addition, the inhibition entry in experiment [3] and in experiment [4] was “inactive” throughout. The “antagonist activity (active/inactive)” value in experiment [6] was “Active”. Moreover, the Ki in experiment [7] is above 10 µM; in experiment [8], 1.2 nM.
